# How the values were obtained:
# [1] = test system: L1210; test: Effective concentration required to inhibit by 50% the growth of L1210 cells; type: functional, cell-based; conditions: Mus musculus
# Summary of the method: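 Mouse L1210 leukemia cells were grown in RPMI 1640 with 5% fetal calf serum, penicillin and streptomycin at 37 °C in humidified air–5% CO2, and seeded at 5 × 10⁴ cells/mL. Compounds dissolved in 50% ethanol were added at four concentrations. EC50 is the concentration giving 50% growth inhibition after 48 h, measured by cell protein content.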
# [2] = test system: HeLa; test: Effective concentration required to inhibit by 50% the growth of HeLa S3 cells; type: functional, cell-based; conditions: Homo sapiens
# Summary of the method: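 HeLa S3 cultures were given compounds dissolved in water, at final concentrations of 0.005–5 μg/mL in the incubation medium. EC50 is the concentration that inhibited the increment of cellular protein by 50%, read from dose-response curves.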
# [3] = test system: P338; test: Ratio of medium survival time expressed as percent of untreated controls(dose 3.12 mg/kg); type: functional, Mus musculus
# Summary of the method: (§1)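 BDF1 mice inoculated ip on day 0 with 10^6 P388 lymphocytic leukemia cells. Drug given ip on days 1–5 following NCI protocols, at the dose stated. Eight mice per treatment group. Mean survival time was computed per group, and % T/C = (MST treated/MST control) × 100.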
# [4] = test system: P338; test: Survivor recorded on day 4 after day of first injection as a measure of drug toxicity(dose 12.5 mg/kg); 6/6; type: functional, Mus musculus
# [5] = test system: P338; test: Survivor recorded on day 4 after day of first injection as a measure of drug toxicity(dose 25 mg/kg); 6/6; type: functional, Mus musculus
# [6] = test system: P338; test: Ratio of medium survival time expressed as percent of untreated controls(dose 25 mg/kg); type: functional, Mus musculus; summary of the method: as §1
# [7] = test system: P338; test: Ratio of medium survival time expressed as percent of untreated controls(dose 12.5 mg/kg); type: functional, Mus musculus; summary of the method: as §1
# [8] = test system: P338; test: Survivor recorded on day 4 after day of first injection as a measure of drug toxicity(dose 3.12 mg/kg); 6/6; type: functional, Mus musculus
# [9] = test system: P338; test: Survivor recorded on day 4 after day of first injection as a measure of drug toxicity(dose 6.25 mg/kg); 6/6; type: functional, Mus musculus
# [10] = test system: P338; test: Ratio of medium survival time expressed as percent of untreated controls(dose 6.25 mg/kg); type: functional, Mus musculus; summary of the method: as §1
# [11] = test system: P338; test: Ratio of medium survival time expressed as percent of untreated controls (dose 3.12 mg/kg); type: functional, Mus musculus; summary of the method: as §1
# [12] = test system: P338; test: Ratio of medium survival time expressed as percent of untreated controls (dose 25 mg/kg); Toxic; type: functional, organism-based; design: dose 25 mg/kg; conditions: Mus musculus, at 25 mg/kg
# [13] = test system: P338; test: Ratio of medium survival time expressed as percent of untreated controls (dose 1.6 mg/kg); type: functional, Mus musculus; summary of the method: as §1
# [14] = test system: P338; test: Survivor recorded on day 4 after day of first injection as a measure of drug toxicity (dose 50 mg/kg); 0/8; type: functional, Mus musculus
# [15] = test system: P338; test: Survivor recorded on day 4 after day of first injection as a measure of drug toxicity (dose 1.6 mg/kg); 8/8; type: functional, Mus musculus
# [16] = test system: P338; test: Ratio of medium survival time expressed as percent of untreated controls (dose 6.25 mg/kg); type: functional, Mus musculus; summary of the method: as §1
# [17] = test system: P338; test: Survivor recorded on day 4 after day of first injection as a measure of drug toxicity (dose 3.12 mg/kg); 8/8; type: functional, Mus musculus
# [18] = test system: P338; test: Survivor recorded on day 4 after day of first injection as a measure of drug toxicity (dose 6.25 mg/kg); 8/8; type: functional, Mus musculus
# [19] = test system: P338; test: Survivor recorded on day 4 after day of first injection as a measure of drug toxicity (dose 12.5 mg/kg); 8/8; type: functional, Mus musculus
# [20] = test system: P338; test: Survivor recorded on day 4 after day of first injection as a measure of drug toxicity (dose 25 mg/kg); 6/8; type: functional, Mus musculus
# [21] = test system: P338; test: Ratio of medium survival time expressed as percent of untreated controls (dose 12.5 mg/kg); type: functional, Mus musculus; summary of the method: as §1
# [22] = test system: P338; test: Survivor recorded on day 4 after day of first injection as a measure of drug toxicity(dose 25 mg/kg); 8/8; type: functional, Mus musculus
# [23] = test system: P338; test: Survivor recorded on day 4 after day of first injection as a measure of drug toxicity(dose 12.5 mg/kg); 8/8; type: functional, Mus musculus
# [24] = test system: P338; test: Ratio of medium survival time expressed as percent of untreated controls(dose 1.5 mg/kg); type: functional, Mus musculus; summary of the method: as §1
# [25] = test system: P338; test: Survivor recorded on day 4 after day of first injection as a measure of drug toxicity(dose 1.5 mg/kg); 8/8; type: functional, Mus musculus
# [26] = test system: P338; test: Survivor recorded on day 4 after day of first injection as a measure of drug toxicity(dose 3.12 mg/kg); 8/8; type: functional, Mus musculus
# [27] = test system: P338; test: Ratio of medium survival time expressed as percent of untreated controls(dose 50 mg/kg); type: functional, Mus musculus; summary of the method: as §1
# [28] = test system: P338; test: Survivor recorded on day 4 after day of first injection as a measure of drug toxicity(dose 50 mg/kg); 8/8; type: functional, Mus musculus
# [29] = test system: P338; test: Survivor recorded on day 4 after day of first injection as a measure of drug toxicity(dose 6.25 mg/kg); 8/8; type: functional, Mus musculus
# [30] = test system: P338; test: Ratio of medium survival time expressed as percent of untreated controls (dose 5 mg/kg); type: functional, Mus musculus; summary of the method: as §1
# [31] = test system: P338; test: Survivor recorded on day 4 after day of first injection as a measure of drug toxicity (dose 20 mg/kg); 8/8; type: functional, Mus musculus
# [32] = test system: P338; test: Ratio of medium survival time expressed as percent of untreated controls (dose 10 mg/kg); type: functional, Mus musculus; summary of the method: as §1
# [33] = test system: P338; test: Ratio of medium survival time expressed as percent of untreated controls (dose 20 mg/kg); type: functional, Mus musculus; summary of the method: as §1
# [34] = test system: P338; test: Ratio of medium survival time expressed as percent of untreated controls(dose 40 mg/kg); Toxic; type: functional, organism-based; design: dose 40 mg/kg; conditions: Mus musculus, at 40 mg/kg; summary of the method: as §1
# [35] = test system: P338; test: Survivor recorded on day 4 after day of first injection as a measure of drug toxicity (dose 2.5 mg/kg); 8/8; type: functional, Mus musculus
# [36] = test system: P338; test: Ratio of medium survival time expressed as percent of untreated controls(dose 1.25 mg/kg); type: functional, Mus musculus; summary of the method: as §1
# [37] = test system: P338; test: Survivor recorded on day 4 after day of first injection as a measure of drug toxicity(dose 1.25 mg/kg); 8/8; type: functional, Mus musculus
# [38] = test system: P338; test: Survivor recorded on day 4 after day of first injection as a measure of drug toxicity (dose 40 mg/kg); 8/8; type: functional, Mus musculus
# [39] = test system: P338; test: Survivor recorded on day 4 after day of first injection as a measure of drug toxicity (dose 5 mg/kg); 8/8; type: functional, Mus musculus
# [40] = test system: P338; test: Ratio of medium survival time expressed as percent of untreated controls (dose 2.5 mg/kg); type: functional, Mus musculus; summary of the method: as §1
# [41] = test system: P338; test: Survivor recorded on day 4 after day of first injection as a measure of drug toxicity (dose 10 mg/kg); 8/8; type: functional, Mus musculus
structure (smiles),measurement,setting,value
O=C1c2c(O)ccc(O)c2C(=O)c2c(NCCNCCO)ccc(NCCNCCO)c21 [MITOXANTRONE],EC50,[1],> 5 µg/mL
same,EC50,[2],0.55 µg/mL
O=C1c2ccccc2C(=O)c2c(NCCNCCO)ccc(NCCNCCO)c21 [AMETANTRONE],T/C,[3],190%
same,Survival,[4],6
same,Survival,[5],6
same,T/C,[6],200%
same,T/C,[7],300%
same,EC50,[1],1.77 µg/mL
same,EC50,[2],0.17 µg/mL
same,Survival,[8],6
same,Survival,[9],6
same,T/C,[10],210%
CN(C)CCC(=O)Nc1ccc(NC(=O)CCN(C)C)c2c1C(=O)c1ccccc1C2=O,T/C,[11],91%
same,T/C,[12],Toxic
same,T/C,[13],91%
same,Survival,[14],0
same,Survival,[15],8
same,T/C,[16],100%
same,Survival,[17],8
same,EC50,[1],0.36 µg/mL
same,EC50,[2],0.05 µg/mL
same,Survival,[18],8
same,Survival,[19],8
same,Survival,[20],6
same,T/C,[21],100%
CNCC(=O)Nc1ccc(NC(=O)CNC)c2c1C(=O)c1ccccc1C2=O,Survival,[22],8
same,T/C,[3],100%
same,Survival,[23],8
same,T/C,[24],100%
same,T/C,[6],100%
same,Survival,[25],8
same,Survival,[26],8
same,T/C,[7],100%
same,EC50,[1],0.79 µg/mL
same,T/C,[27],111%
same,EC50,[2],0.14 µg/mL
same,Survival,[28],8
same,Survival,[29],8
same,T/C,[10],111%
CNCCC(=O)Nc1ccc(NC(=O)CCNC)c2c1C(=O)c1ccccc1C2=O,T/C,[30],130%
same,Survival,[31],8
same,T/C,[32],130%
same,T/C,[33],120%
same,T/C,[34],Toxic
same,Survival,[35],8
same,EC50,[1],1.28 µg/mL
same,EC50,[2],0.08 µg/mL
same,T/C,[36],110%
same,Survival,[37],8
same,Survival,[38],8
same,Survival,[39],8
same,T/C,[40],120%
same,Survival,[41],8
CN(C)CC(=O)Nc1ccc(NC(=O)CN(C)C)c2c1C(=O)c1ccccc1C2=O,EC50,[1],2.26 µg/mL
same,EC50,[2],0.39 µg/mL
O=C(CNCCO)Nc1ccc(NC(=O)CNCCO)c2c1C(=O)c1ccccc1C2=O,EC50,[1],> 5 µg/mL
same,EC50,[2],1.41 µg/mL

# Source: ChEMBL document CHEMBL1123978, “Synthesis and antineoplastic evaluation of 1,4-bis(aminoalkanamido)-9,10-anthracenediones” (J Med Chem, 1988)
